TRPC4 PAM: TRPC4 (mouse) allosteric potentiation; Q9QUQ5; HEK293 TRPC4beta/mu-opioid, DAMGO EC20, Fluo-4 Ca2+ flux; stronger effect = higher value; B-score at 10 µM; 310,000 tested, 0.42% active; AID 2227;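 active means B-score of calcium response area above 5 SD of library B-scores, with initial fluorescence ratio within 5 SD of library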;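 further: B-score of integrated fluorescence ratio over time as area under calcium response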
TRPC6 act: activates the mouse TRPC6 cation channel; Q61143; HEK293-TRPC6 membrane potential dye fluorescence; stronger effect = higher value; B-score at 10 µM; 310,000 tested, 0.13% active;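 active means B-score of the integrated fluorescence ratio above library mean plus 3 SD, and starting fluorescence ratio within library mean plus 5 SD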;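 further: higher score means more depolarization so channel activation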
TRPC6 inh: inhibitors of mouse TRPC6 channel. 310,000 tested, 1.1% active. Q61143. HEK293-TRPC6, membrane potential dye, ACh-evoked depolarization; stronger effect = lower value. B-score at 10 µM;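 active means B-score under library mean minus 3 SD, initial fluorescence not abnormally high, positive integrated signal ratio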;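 further: B-score derived from integrated fluorescence ratio over the kinetic read; more negative B-score means stronger inhibition of depolarization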
TRPC4 block: TRPC4 (mouse) channel inhibition; B-score at 10 µM; AID 2247; 300,000 tested, 0.39% active; HEK293 TRPC4beta/mu-opioid, DAMGO-evoked Fluo4 calcium flux; stronger effect = lower value; Q9QUQ5;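 active means B-score over 3 SD under the library average, no early fluorescence shift, positive overall ratio signal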
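Assay system: TRPC4beta/mu-opioid receptor HEK293 cell line; compound dosing: single concentration per test compound; detection: Fluo4 Ca2+ flux fluorescence; evaluation: per-well B score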
TRPC4 agonist: activators of mouse TRPC4 channel | Q9QUQ5 | HEK293 TRPC4beta/mu-opioid, Fluo4 calcium fluorescence; stronger effect = higher value | B-score at 10 µM | 310,000 tested, 0.49% active;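 active means B-score above 5 SD of library B-scores, and initial fluorescence ratio not above library mean plus 5 SD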;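 further: positive B-score marks a calcium rise read as TRPC4 activation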
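Assay system: HEK293 stable line with TRPC4beta plus mu-opioid receptor; schedule: 45 min room-temperature Fluo4 loading, 110 s read; technique: kinetic Fluo4 calcium fluorescence; evaluation: integrated baseline-normalised fluorescence ratio, converted to per-well B score; controls: buffer (low) and maximal DAMGO (high)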
TRPC4 sel inh 2: second check of whether TRPC6 inhibitors also affect mouse TRPC4. 920 tested, 42% active. shares compounds with TRPC6 inh. HEK293 TRPC4/MOR, membrane potential dye fluorescence; channel activated by saturating DAMGO dose. AID 2776. inhibition, % at 10 µM;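 active means compounds whose fluorescence signal differed from control wells by over 3 SD, either direction, in both duplicate plates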
TRPC4 spec: tests whether TRPC6 inhibitors also affect mouse TRPC4. shares compounds with TRPC6 inh. HEK293 TRPC4/mu-opioid, membrane potential fluorescence. activity change, negative = inhibition, % at 10 µM. 920 tested, 61% active. AID 2777;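 active means rise or fall in signal beyond 3 SD of buffer-only wells in both replicate plates, either sign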;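 further: integrated kinetic ratio of fluorescence range over baseline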
HEK293 MPD ctr 2-1: second counter-screen for TRPC6 inhibitors: parental HEK293 cells. shares compounds with TRPC6 inh. parental HEK293 membrane potential dye fluorescence; maximal acetylcholine challenge after compound addition. signal change vs control, % at 10 µM. 920 tested, 31% active. AID 2779;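 active means membrane potential signal moving either way by over 3 SD of the maximum-effect control, in both duplicate plates, meaning non-specific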
HEK293 MPD ctr-1: counter-screen for TRPC6 inhibitors: effect in parental HEK293 cells | 920 tested, 60% active | parental HEK293 membrane potential dye fluorescence | membrane potential signal change, % at 10 µM | shares compounds with TRPC6 inh;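 active means membrane potential signal shifting up or down by more than 3 SD of buffer-only wells, on both duplicate plates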
HEK293 MPD ctr-2: checks TRPC6 modulator effects in parental HEK293 cells; membrane potential dye fluorescence; shares compounds with TRPC6 inh; AID 488924; 2,400 tested, 51% active; membrane potential signal change, % at 10 µM;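 active means membrane potential signal moves up or down beyond 5 SD from buffer-only wells, on both duplicate plates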
HEK293 MPD ctr 2-2: second counter-screen for TRPC6 modulators: effect in parental HEK293 cells | shares compounds with TRPC6 inh | membrane potential dye fluorescence; after compound, maximal acetylcholine stimulation | inhibition, % at 10 µM | 2,400 tested, 14% active | AID 488926;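 active means membrane potential signal drops by more than 5 SD from the mean control signal, in both duplicate plates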;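 further: plate controls were acetylcholine ECmax control wells for no effect and buffer only wells for full effect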
TRPC4/MOR mod: tests whether TRPC6 modulators also affect mouse TRPC4; shares compounds with TRPC6 inh; HEK293 TRPC4/mu-opioid, membrane potential fluorescence; percent change from control (negative = decrease, positive = increase), % at 10 µM; 2,400 tested, 69% active;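 active means membrane potential signal moved up or down beyond 5 SD of buffer control wells, in both duplicate plates, actives on both sides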;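 further: plate controls were assay buffer wells for no effect and DAMGO maximal-effect wells for full effect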
TRPC4/MOR inh 2: second selectivity test of TRPC6 modulators against mouse TRPC4; AID 488928; shares compounds with TRPC6 inh; inhibition, % at 10 µM; 2,400 tested, 55% active; HEK293 TRPC4/mu-opioid, membrane potential dye fluorescence; stimulated with maximal-effect DAMGO;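 active means drop in membrane potential signal beyond 5 SD of the control wells in both duplicate plates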;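 further: TRPC4 counter screen for TRPC6 hits run under conditions tuned for TRPC6 not TRPC4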
TRPC6 block conf: mouse TRPC6 inhibitor confirmation; inhibition, % at 10 µM; AID 488960; 3,300 tested, 43% active; shares compounds with TRPC6 inh; HEK293-TRPC6, membrane potential dye, ACh-evoked depolarization;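 active means fluorescence ratio falls more than 5 SD below the full-stimulation control mean, in both duplicate runs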;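 further: integrated fluorescence ratio of peak minus minimum over baseline after agonist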
TRPC6 act conf: mouse TRPC6 activator confirmation | shares compounds with TRPC6 inh | HEK293-TRPC6 membrane potential dye fluorescence, FDSS | activation, % at 10 µM | 2,800 tested, 11% active | AID 488961;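 active means ratio signal rise beyond 5 SD above unstimulated control wells' mean, seen in both duplicate runs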;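 further: plate controls were buffer EC0 wells for no effect and acetylcholine ECmax response for full effect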
* = called active by the depositor; i = inactive; · = not tested or not shown. A selection: hits, their analogues and other compounds. The true share with any hit is near 2.3%.

SMILES	TRPC4 PAM	TRPC6 act	TRPC6 inh	TRPC4 block	TRPC4 agonist	HEK293 MPD ctr-2	HEK293 MPD ctr 2-2	TRPC4/MOR mod	TRPC4/MOR inh 2	TRPC6 block conf	TRPC6 act conf	others
COc1ccc(-c2csc3nc(C)nc(N4CCC(C)CC4)c23)cc1OC	23*	i	-6.6*	i	i	·	·	·	·	59%*	·	TRPC4 sel inh 2=i;TRPC4 spec=3.6%*;HEK293 MPD ctr 2-1=i;HEK293 MPD ctr-1=2.4%*
Cc1ccc(C)c(NC(NC(=O)c2ccccn2)C(Cl)(Cl)Cl)c1 (stereo not drawn)	i	i	i	i	i	·	·	·	·	·	·
CCCOC(=O)c1ccc(NC(=O)c2cc(=O)[nH]c3ccccc23)cc1	i	i	i	i	i	·	·	·	·	·	·
Cc1ccccc1C(=O)N(CC(=O)Nc1sc(C)c(C)c1C(N)=O)C1CCCC1	i	i	i	i	i	·	·	·	·	·	·
Cc1ccc(S(=O)(=O)N2CCC(=O)N(CCOC(=O)Nc3ccc(C)c(C)c3)CC2)cc1	i	i	-6.9*	i	i	·	·	·	·	i	·	TRPC4 sel inh 2=i;TRPC4 spec=i;HEK293 MPD ctr 2-1=i;HEK293 MPD ctr-1=i
COC(=O)c1cc(C(=O)NCc2ccccc2)c(=O)[nH]c1C	i	i	i	i	i	·	·	·	·	·	·
Cc1ccc(OCC(O)CN2CCC(Cc3ccccc3)CC2)c(C)c1 (stereo not drawn)	i	i	-5.3*	i	i	448%*	i	94%*	81%*	46%*	·
O=C(NNC(=O)c1sc2ccccc2c1Cl)Nc1ccc(Cl)cc1	i	i	i	i	i	·	·	·	·	·	·
CCOC(=O)C1=C(C)OC(N)=C(C#N)C1c1cc2c(cc1Br)OCO2 (stereo not drawn)	i	i	-5.2*	i	i	i	i	i	i	i	i
CCOC(=O)c1cnc2c(cnn2C)c1NCCCn1ccnc1	i	i	-7.5*	i	i	-352%*	115%*	-52%*	68%*	73%*	i
CCN(CC)CC(=O)Nc1ccc(/C(C)=N/NC2=NCCN2)cc1	i	i	-8*	i	i	·	·	·	·	i	i	TRPC4 sel inh 2=i;TRPC4 spec=-12%*;HEK293 MPD ctr 2-1=i;HEK293 MPD ctr-1=i
COc1ccccc1NC(=O)CSCc1ccc([N+](=O)[O-])cc1	i	i	i	i	i	·	·	·	·	·	·
O=C(COc1ccc(Cl)cc1Cl)NCCCn1ccnc1	i	i	i	i	i	·	·	·	·	·	·
Cc1cc(OCC(=O)Nc2ccncc2)ccc1[N+](=O)[O-]	i	i	i	i	i	·	·	·	·	·	·
Cc1cccc(-c2nc(=S)c3c(n2Cc2ccco2)CCCC3)c1	i	i	-6.3*	i	i	184%*	i	42%*	i	i	·
COc1cc2c(cc1OC)CC(C(=O)NCc1ccccc1)NC2 (stereo not drawn)	i	i	i	i	i	·	·	·	·	·	·
COc1ccc(S(=O)(=O)N2CCN(C(=O)c3cccc(Cl)c3)CC2)cc1	i	i	-5.6*	i	i	i	i	12%*	i	56%*	·
Oc1ccccc1Nc1nc(NCc2ccccc2)c2ccccc2n1	i	i	i	i	i	·	·	·	·	·	·
CCOC(=O)Nc1ccc2c(c1)N(C(=O)OC)c1ccccc1CC2	i	i	i	i	i	·	·	·	·	·	·
CC(=O)c1ccccc1Oc1cc(NN2CCCCC2)c([N+](=O)[O-])cc1[N+](=O)[O-]	i	i	-6*	i	i	i	i	i	32%*	i	i
COc1ccc(C2NC(=O)NC(O)(C(F)(F)F)C2C(=O)c2ccc(C)cc2)cc1 (stereo not drawn)	i	i	-9.6*	i	i	·	·	·	·	65%*	i	TRPC4 sel inh 2=i;TRPC4 spec=i;HEK293 MPD ctr 2-1=14%*;HEK293 MPD ctr-1=i
COCCSc1nc(N)c2c3c(sc2n1)CN(C)CC3	i	i	-9.4*	i	i	-148%*	i	-29%*	30%*	i	i
NS(=O)(=O)c1cccc(NC(=O)c2cccnc2Oc2ccccc2)c1	i	i	i	i	i	·	·	·	·	·	·
O=C1CC(C(=O)N2CCN(c3ccccc3O)CC2)CN1Cc1ccccc1 (stereo not drawn)	i	i	i	i	i	·	·	·	·	·	·
Cc1sc2nc(CN3CCCCC3)nc(Nc3ccc4c(c3)OCCO4)c2c1C	i	i	-5*	i	i	i	i	i	i	44%*	·
C=C(C)[C@@H]1CC=C(CN2CCN(Cc3ccccc3)CC2)CC1	i	i	i	i	i	·	·	·	·	·	·
COc1ccc(C(=O)CCC(=O)N2CCN(c3ccccc3)CC2)cc1	i	i	i	i	i	·	·	·	·	·	·
CCOC(=O)C1(C)/C(=N/Nc2ccccc2Cl)C(=O)C(=O)N1c1ccccc1 (stereo not drawn)	i	i	-5.1*	i	i	-76%*	i	-21%*	48%*	i	i
COc1ccc(C(=O)N2CCN(Cc3nc(CC4CC4)no3)CC2)cc1	i	i	i	i	i	·	·	·	·	·	·

Bioassay records deposited in PubChem BioAssay by Johns Hopkins Ion Channel Center.
